From ChEMBL document CHEMBL3797202, “Novel Oxindole Sulfonamides and Sulfamides: EPZ031686, the First Orally Bioavailable Small Molecule SMYD3 Inhibitor” (ACS Med Chem Lett, 2016)

Experiments:
[1] = AUC (0 to last) in CD1 mouse at 5 mg/kg, administered through oral gavage measured up to 24 hrs by LC-MS/MS analysis; format: ADME, organism-based; design: dose 5 mg/kg, route oral, time 0 - last; conditions: in vivo
Procedure, shortened: (§1)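 Male CD-1 mice received a single bolus: 1 mg/kg i.v., or 5 or 50 mg/kg p.o. Values are mean ± SD, n = 3. […] Bioavailability was determined separately for each oral dose.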

[2] = biological target: T1, Histone-lysine N-methyltransferase EHMT2 (Homo sapiens) (UniProt Q96KQ7); assay: Inhibition of EHMT2 (unknown origin) at 10 uM relative to control
T1 sequence (whole entry): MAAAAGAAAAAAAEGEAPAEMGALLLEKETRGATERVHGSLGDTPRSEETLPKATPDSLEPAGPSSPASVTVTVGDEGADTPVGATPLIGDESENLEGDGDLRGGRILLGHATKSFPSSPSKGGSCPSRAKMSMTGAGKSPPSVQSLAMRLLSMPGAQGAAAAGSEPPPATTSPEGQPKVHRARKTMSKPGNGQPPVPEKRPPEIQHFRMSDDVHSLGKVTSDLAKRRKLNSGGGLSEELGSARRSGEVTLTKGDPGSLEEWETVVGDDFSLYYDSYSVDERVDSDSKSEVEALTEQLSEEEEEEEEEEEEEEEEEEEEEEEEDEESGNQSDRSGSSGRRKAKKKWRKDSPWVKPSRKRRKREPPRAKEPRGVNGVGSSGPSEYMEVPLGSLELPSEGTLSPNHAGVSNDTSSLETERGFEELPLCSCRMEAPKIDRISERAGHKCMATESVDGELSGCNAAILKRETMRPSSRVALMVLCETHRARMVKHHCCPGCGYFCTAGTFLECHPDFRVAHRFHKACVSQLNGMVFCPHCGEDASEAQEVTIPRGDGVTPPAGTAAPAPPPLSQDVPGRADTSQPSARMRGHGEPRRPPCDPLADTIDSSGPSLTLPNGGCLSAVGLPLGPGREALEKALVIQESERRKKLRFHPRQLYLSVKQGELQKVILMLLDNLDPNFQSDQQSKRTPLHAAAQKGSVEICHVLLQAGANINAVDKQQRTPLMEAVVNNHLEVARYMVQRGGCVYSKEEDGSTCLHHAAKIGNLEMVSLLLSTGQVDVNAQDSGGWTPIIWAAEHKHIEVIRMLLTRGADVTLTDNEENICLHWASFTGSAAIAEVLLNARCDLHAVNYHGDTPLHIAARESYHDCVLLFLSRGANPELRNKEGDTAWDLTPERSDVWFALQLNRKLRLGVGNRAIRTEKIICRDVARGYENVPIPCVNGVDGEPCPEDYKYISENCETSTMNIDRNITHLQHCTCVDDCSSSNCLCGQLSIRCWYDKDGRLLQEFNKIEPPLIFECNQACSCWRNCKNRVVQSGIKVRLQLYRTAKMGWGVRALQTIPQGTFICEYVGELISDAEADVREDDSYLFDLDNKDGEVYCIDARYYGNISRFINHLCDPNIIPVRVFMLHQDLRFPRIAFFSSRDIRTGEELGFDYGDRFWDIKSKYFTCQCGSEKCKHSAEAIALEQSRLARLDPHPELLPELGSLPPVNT

[3] = AUC (0 to last) in CD1 mouse at 50 mg/kg, administered through oral gavage measured up to 24 hrs by LC-MS/MS analysis; format: ADME, organism-based; design: dose 50 mg/kg, route oral, time 0 - last; conditions: in vivo; procedure, shortened: as §1
[4] = Oral bioavailability in CD1 mouse at 5 mg/kg measured up to 24 hrs by LC-MS/MS analysis; format: ADME, organism-based; conditions: in vivo; procedure, shortened: as §1
[5] = Cmax in CD1 mouse at 5 mg/kg, administered through oral gavage measured up to 24 hrs by LC-MS/MS analysis; format: ADME, organism-based; design: dose 5 mg/kg, route oral; conditions: in vivo; procedure, shortened: as §1
[6] = Volume of distribution at steady state in CD1 mouse at 1 mg/kg, iv as bolus dose measured up to 24 hrs by LC-MS/MS analysis; format: ADME, organism-based; conditions: in vivo, read-out: Vdss; procedure, shortened: as §1
[7] = Cmax in CD1 mouse at 50 mg/kg, administered through oral gavage measured up to 24 hrs by LC-MS/MS analysis; format: ADME, organism-based; design: dose 50 mg/kg, route oral; conditions: in vivo; procedure, shortened: as §1
[8] = Tmax in CD1 mouse at 50 mg/kg, administered through oral gavage by LC-MS/MS analysis; format: ADME, organism-based; conditions: in vivo; procedure, shortened: as §1
[9] = Terminal half life in CD1 mouse at 50 mg/kg, administered through oral gavage by LC-MS/MS analysis; format: ADME, organism-based; conditions: in vivo, read-out: beta t1/2 (converted); procedure, shortened: as §1
[10] = Terminal half life in CD1 mouse at 1 mg/kg, iv as bolus dose by LC-MS/MS analysis; format: ADME, organism-based; conditions: in vivo, read-out: beta t1/2 (converted); procedure, shortened: as §1
[11] = Oral bioavailability in CD1 mouse at 50 mg/kg measured up to 24 hrs by LC-MS/MS analysis; format: ADME, organism-based; conditions: in vivo; procedure, shortened: as §1
[12] = Clearance in CD1 mouse at 1 mg/kg, iv as bolus dose measured up to 24 hrs by LC-MS/MS analysis; format: ADME, organism-based; conditions: in vivo; procedure, shortened: as §1
[13] = Terminal half life in CD1 mouse at 5 mg/kg, administered through oral gavage by LC-MS/MS analysis; format: ADME, organism-based; conditions: in vivo, read-out: beta t1/2 (converted); procedure, shortened: as §1
[14] = biological target: T2, Histone-lysine N-methyltransferase SMYD3 (Homo sapiens, UniProt Q9H7B4); assay: Non-competitive inhibition of full length N-terminal His-tagged SMYD3 (1 to 428 residues) (unknown origin) expressed in Escherichia coli using fixed N-terminal GST-tagged MEKK2 substrate and varying SAM levels preincubated for 30 mins followed by substrate addition by filter plate assay
T2 sequence (Q9H7B4 whole entry): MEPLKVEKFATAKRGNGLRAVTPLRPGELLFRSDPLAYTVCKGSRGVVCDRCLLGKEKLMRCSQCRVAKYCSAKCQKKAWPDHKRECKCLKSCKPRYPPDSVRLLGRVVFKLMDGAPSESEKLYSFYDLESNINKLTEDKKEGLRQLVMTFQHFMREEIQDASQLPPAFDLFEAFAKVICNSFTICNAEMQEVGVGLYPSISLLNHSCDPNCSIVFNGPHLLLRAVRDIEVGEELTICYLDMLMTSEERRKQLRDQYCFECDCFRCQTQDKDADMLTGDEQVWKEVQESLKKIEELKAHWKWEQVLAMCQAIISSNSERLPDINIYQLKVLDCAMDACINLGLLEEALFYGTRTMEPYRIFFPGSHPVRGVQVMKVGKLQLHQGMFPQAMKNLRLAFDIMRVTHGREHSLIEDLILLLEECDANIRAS

[15] = Drug excretion in CD1 mouse urine at 1 mg/kg, iv as bolus dose after 24 hrs by LC-MS/MS analysis; format: ADME, organism-based; conditions: read-out: Drug excretion; procedure, shortened: as §1
[16] = Tmax in CD1 mouse at 5 mg/kg, administered through oral gavage by LC-MS/MS analysis; format: ADME, organism-based; conditions: in vivo; procedure, shortened: as §1
[17] = AUC (0 to infinity) in CD1 mouse at 1 mg/kg, iv as bolus dose measured up to 24 hrs by LC-MS/MS analysis; format: ADME, organism-based; design: dose 1 mg/kg, route intravenous, time infinity; conditions: in vivo; procedure, shortened: as §1
[18] = Efflux ratio of apparent permeability in human Caco2 cells at 10 uM incubated for 120 mins by LC-MS/MS analysis; format: ADME, cell-based; conditions: Caco-2
Procedure, shortened: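 Permeability in Caco-2 cells, measured apical-to-basolateral as P_app (×10⁻⁶ cm/s). An efflux ratio is reported as the index of active efflux. This is part of an in vitro ADME screen run before mouse PK studies.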

SMILES	AUC(0-t) at 24 h [1] [ng·h/mL]	inhibition [2] [%]	AUC(0-t) at 24 h [3] [ng·h/mL]	bioavailability [4] [%]	Cmax [5] [ng/mL]	Vd [6] [L/kg]	Cmax [7] [ng/mL]	Tmax [8] [h]	half-life [9] [min]	half-life [10] [min]	bioavailability [11] [%]	clearance [12] [mL/min/kg]	half-life [13] [min]	Ki [14] [nM]	dose excreted at 24 h [15] [%]	Tmax [16] [min]	AUC(0-inf) [17] [ng·h/mL]	efflux ratio at 2 h, 10 µM [18]
O=C1Cc2cc(C(=O)N[C@H]3C[C@H]4CC[C@@H](C3)N4S(=O)(=O)CC3CCN(CCCC(F)(F)F)CC3)c(Cl)cc2N1	1280	< 30	21200	48	345	2.3	4690	1.3	132	102	69	27	162	1.2	20	53.4	616	41
O=C1Cc2cc(C(=O)N[C@H]3C[C@H]4CC[C@@H](C3)N4S(=O)(=O)N3CCC(NCc4ccccc4)CC3)c(Cl)cc2N1		< 30																
